Experimental data from ChEMBL document CHEMBL2046313, “Discovery and evaluation of a non-Zn chelating, selective matrix metalloproteinase 13 (MMP-13) inhibitor for potential intra-articular treatment of osteoarthritis” (J Med Chem, 2012).

Tests used:
Matrilysin = target: T1, Matrilysin (Homo sapiens, UniProt P09237); test: Inhibition of human recombinant MMP7 using MCA-Pro-Leu-Gly-Leu-Dpa-Ala-Arg-NH2.AcOH as substrate preincubated for 10 mins measured by fluorescence analysis
T1 sequence (P09237 whole entry): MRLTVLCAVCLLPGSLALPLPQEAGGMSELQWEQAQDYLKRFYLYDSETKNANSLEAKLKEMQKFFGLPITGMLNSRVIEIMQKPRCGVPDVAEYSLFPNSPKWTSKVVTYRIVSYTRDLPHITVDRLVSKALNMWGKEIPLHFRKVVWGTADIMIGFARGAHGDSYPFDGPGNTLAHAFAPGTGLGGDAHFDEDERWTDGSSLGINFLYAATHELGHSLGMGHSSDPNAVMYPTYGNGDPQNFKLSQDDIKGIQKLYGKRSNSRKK
Outline: (§1)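 Catalytic domains of recombinant human MMPs were assayed with fluorogenic OmniMMP substrate in 50 mM Tris-HCl pH 7.5, 150 mM NaCl, 5 mM CaCl₂, 0.05% Brij-35. Enzyme was 1–10 nM and substrate 4–10 μM, optimized per assay. Enzyme was preincubated 10 min with varying inhibitor concentrations, and IC50 was calculated from runs done at least in duplicate.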

Interstitial collagenase = target: T2, Interstitial collagenase (Homo sapiens, UniProt P03956); test: Inhibition of human recombinant MMP1 using MCA-Pro-Leu-Gly-Leu-Dpa-Ala-Arg-NH2.AcOH as substrate preincubated for 10 mins measured by fluorescence analysis; outline: as §1
T2 sequence (P03956 whole entry): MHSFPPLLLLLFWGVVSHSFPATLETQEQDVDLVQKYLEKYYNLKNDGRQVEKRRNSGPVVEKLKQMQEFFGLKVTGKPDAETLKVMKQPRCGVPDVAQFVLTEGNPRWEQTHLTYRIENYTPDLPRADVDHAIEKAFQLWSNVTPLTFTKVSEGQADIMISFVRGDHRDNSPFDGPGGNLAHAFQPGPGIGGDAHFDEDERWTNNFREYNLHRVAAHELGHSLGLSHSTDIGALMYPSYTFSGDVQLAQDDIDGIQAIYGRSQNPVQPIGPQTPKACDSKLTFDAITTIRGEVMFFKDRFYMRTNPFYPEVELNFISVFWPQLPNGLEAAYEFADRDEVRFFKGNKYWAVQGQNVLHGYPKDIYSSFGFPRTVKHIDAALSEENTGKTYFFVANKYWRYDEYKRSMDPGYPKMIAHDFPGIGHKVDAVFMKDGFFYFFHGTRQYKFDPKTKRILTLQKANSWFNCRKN

[1] = target: Matrix metalloproteinase-9 (Homo sapiens, UniProt P14780); test: Inhibition of human recombinant MMP9 using MCA-Pro-Leu-Gly-Leu-Dpa-Ala-Arg-NH2.AcOH as substrate preincubated for 10 mins measured by fluorescence analysis; outline: as §1
Sequence of Matrix metalloproteinase-9 (P14780 whole entry): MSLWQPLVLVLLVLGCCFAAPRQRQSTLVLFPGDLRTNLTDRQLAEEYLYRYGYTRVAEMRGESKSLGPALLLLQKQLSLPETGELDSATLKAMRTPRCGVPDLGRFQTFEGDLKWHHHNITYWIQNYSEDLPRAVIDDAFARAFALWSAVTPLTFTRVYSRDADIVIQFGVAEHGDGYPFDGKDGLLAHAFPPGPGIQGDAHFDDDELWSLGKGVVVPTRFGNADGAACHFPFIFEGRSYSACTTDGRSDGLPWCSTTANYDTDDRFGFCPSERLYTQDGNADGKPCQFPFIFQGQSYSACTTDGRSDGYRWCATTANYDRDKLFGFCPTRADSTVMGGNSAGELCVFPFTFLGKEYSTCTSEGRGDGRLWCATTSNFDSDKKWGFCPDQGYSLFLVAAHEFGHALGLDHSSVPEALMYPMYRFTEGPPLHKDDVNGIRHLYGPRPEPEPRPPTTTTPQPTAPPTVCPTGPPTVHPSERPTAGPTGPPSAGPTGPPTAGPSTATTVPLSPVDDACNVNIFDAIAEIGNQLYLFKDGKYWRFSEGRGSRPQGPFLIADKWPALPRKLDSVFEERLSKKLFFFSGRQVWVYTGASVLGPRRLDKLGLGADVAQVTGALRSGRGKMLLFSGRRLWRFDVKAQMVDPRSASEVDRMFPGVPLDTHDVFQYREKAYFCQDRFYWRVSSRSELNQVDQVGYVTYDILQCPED

[2] = target: T3, A disintegrin and metalloproteinase with thrombospondin motifs 4 (Homo sapiens, UniProt O75173); test: Inhibition of human recombinant aggrecanase 1 using aggrecan-IGD as substrate measured after 15 mins by ELISA
T3 sequence (O75173 whole entry): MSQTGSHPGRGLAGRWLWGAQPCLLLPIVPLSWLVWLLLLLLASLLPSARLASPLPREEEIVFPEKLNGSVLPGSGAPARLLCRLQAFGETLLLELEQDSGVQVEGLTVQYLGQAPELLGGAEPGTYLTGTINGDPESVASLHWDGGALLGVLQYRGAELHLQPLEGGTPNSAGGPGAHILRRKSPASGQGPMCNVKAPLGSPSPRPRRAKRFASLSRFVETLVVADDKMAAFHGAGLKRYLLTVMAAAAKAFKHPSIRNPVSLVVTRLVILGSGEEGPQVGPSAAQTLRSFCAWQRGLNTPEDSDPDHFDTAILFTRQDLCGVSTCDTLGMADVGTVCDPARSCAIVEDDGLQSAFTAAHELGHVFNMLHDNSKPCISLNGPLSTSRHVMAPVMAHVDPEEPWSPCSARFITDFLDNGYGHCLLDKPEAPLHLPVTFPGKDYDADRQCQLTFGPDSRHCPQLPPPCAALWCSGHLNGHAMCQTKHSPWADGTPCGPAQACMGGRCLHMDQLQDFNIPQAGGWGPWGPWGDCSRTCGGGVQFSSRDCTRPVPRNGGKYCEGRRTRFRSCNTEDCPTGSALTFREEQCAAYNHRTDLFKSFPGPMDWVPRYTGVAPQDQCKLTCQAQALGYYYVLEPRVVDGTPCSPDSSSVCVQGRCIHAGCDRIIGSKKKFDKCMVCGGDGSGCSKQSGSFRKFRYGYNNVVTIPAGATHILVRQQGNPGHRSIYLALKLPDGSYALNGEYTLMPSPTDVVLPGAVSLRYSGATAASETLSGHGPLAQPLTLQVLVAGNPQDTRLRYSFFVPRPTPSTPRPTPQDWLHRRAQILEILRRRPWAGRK
Outline: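 Aggrecanase-1 was run in 50 mM Tris-HCl pH 7.5, 150 mM NaCl, 5 mM CaCl₂, 0.05% Brij-35, with 100 nM recombinant human aggrecan interglobular domain as substrate, for 15 min at 37 °C. The reaction was stopped with EDTA, and ARGSVIL neoepitopes were quantified by ELISA.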

[3] = target: 72 kDa type IV collagenase (Homo sapiens, UniProt P08253); test: Inhibition of human recombinant MMP2 using MCA-Pro-Leu-Gly-Leu-Dpa-Ala-Arg-NH2.AcOH as substrate preincubated for 10 mins measured by fluorescence analysis; outline: as §1
Sequence of 72 kDa type IV collagenase (P08253 whole entry): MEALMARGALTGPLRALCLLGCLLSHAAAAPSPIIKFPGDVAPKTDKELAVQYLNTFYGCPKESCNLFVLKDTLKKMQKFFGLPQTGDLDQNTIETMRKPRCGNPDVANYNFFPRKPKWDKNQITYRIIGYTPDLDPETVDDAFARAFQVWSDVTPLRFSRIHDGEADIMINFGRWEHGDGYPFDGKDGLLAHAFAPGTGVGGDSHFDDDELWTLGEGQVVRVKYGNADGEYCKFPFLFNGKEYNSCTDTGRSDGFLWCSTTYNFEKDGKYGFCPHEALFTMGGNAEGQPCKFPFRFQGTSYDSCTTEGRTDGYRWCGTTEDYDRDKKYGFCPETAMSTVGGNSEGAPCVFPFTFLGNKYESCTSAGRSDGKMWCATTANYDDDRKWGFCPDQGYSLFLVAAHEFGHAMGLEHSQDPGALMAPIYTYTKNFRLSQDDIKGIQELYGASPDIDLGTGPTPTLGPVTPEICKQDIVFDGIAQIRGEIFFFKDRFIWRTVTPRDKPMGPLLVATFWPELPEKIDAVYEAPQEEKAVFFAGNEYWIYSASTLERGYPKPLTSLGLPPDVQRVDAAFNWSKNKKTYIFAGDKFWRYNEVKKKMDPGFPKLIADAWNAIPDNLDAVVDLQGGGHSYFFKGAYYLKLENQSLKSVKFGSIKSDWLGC

[4] = target: Matrix metalloproteinase-14 (Homo sapiens, UniProt P50281); test: Inhibition of human recombinant MMP14 using MCA-Pro-Leu-Gly-Leu-Dpa-Ala-Arg-NH2.AcOH as substrate preincubated for 10 mins measured by fluorescence analysis; outline: as §1
Collagenase 3 = Collagenase 3 (Homo sapiens, UniProt P45452); test: Inhibition of human recombinant MMP13 using MCA-Pro-Cha-Gly-Nva-His-Ala-Dpa-NH2 as substrate preincubated for 10 mins measured by fluorescence analysis
Outline: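 Catalytic domain of recombinant human MMP-13 was assayed with fluorogenic substrate in 50 mM Tris-HCl pH 7.5, 150 mM NaCl, 5 mM CaCl₂, 0.05% Brij-35. Enzyme was 1–10 nM and substrate 4–10 μM. It was preincubated 10 min with varying inhibitor concentrations, and IC50 came from at least duplicate runs.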

Neutrophil collagenase = Neutrophil collagenase (Homo sapiens, UniProt P22894); test: Inhibition of human recombinant MMP8 using MCA-Pro-Leu-Gly-Leu-Dpa-Ala-Arg-NH2.AcOH as substrate preincubated for 10 mins measured by fluorescence analysis; outline: as §1
Sequence of Neutrophil collagenase (P22894 whole entry, the tested form may be a part): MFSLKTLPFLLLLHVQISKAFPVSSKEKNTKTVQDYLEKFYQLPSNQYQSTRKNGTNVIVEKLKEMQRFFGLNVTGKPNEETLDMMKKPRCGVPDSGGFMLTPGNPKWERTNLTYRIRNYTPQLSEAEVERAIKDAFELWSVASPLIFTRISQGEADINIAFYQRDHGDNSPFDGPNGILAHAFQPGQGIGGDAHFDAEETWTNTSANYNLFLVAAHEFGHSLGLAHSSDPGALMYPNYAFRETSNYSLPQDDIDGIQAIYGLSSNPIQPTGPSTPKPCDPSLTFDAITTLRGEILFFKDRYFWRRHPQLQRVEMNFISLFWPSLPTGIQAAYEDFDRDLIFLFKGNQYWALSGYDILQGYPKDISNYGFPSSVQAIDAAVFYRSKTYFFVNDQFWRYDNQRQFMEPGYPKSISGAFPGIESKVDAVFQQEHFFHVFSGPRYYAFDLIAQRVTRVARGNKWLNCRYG

[5] = target: Disintegrin and metalloproteinase domain-containing protein 17 (Homo sapiens, UniProt P78536); test: Inhibition of human recombinant TACE using MCA-Pro-Leu-Ala-Gln-Ala-Val-Dpa-Arg-Ser-Ser-Ser-Arg-NH2 as substrate preincubated for 10 mins measured by fluorescence analysis
Sequence of Disintegrin and metalloproteinase domain-containing protein 17 (P78536 whole entry, the tested form may be a part): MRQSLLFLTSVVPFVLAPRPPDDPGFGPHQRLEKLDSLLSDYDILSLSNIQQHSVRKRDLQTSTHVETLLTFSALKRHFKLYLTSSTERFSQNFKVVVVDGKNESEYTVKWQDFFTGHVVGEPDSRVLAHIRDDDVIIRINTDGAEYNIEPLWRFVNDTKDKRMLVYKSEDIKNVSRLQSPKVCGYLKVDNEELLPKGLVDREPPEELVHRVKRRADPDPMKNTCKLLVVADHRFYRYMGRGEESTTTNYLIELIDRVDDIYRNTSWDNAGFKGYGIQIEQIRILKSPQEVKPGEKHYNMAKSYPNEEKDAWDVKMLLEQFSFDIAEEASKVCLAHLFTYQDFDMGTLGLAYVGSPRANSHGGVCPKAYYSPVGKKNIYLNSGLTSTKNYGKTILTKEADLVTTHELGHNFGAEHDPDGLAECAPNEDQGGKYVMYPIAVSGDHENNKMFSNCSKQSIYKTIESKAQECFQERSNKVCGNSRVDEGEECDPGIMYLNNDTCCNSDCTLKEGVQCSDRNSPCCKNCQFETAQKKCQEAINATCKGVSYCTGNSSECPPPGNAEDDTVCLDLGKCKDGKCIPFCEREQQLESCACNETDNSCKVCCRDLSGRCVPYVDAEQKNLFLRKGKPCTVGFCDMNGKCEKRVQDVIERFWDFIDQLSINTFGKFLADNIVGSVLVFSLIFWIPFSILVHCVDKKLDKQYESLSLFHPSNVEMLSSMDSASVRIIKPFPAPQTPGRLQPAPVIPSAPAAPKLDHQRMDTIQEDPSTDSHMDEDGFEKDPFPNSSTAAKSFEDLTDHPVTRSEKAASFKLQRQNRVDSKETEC
Outline: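 Recombinant human TACE was assayed with its fluorogenic peptide substrate in 25 mM Tris-HCl pH 9, 1.25 μM Zn(OAc)₂, 0.005% Brij-35. Enzyme was 1–10 nM and substrate 4–10 μM. Enzyme was preincubated 10 min with varying inhibitor concentrations, and IC50 came from at least duplicate runs.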

Rattus norvegicus [6] = species: Rattus norvegicus; test: Chondroprotective activity in Sprague-Dawley rat cartilage assessed as inhibition of MMP13-mediated C1,C2 release at 0.5 mg/joint, ia measured after 24 hrs by ELISA; type: functional
Outline: (§2)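 Male Sprague-Dawley rats (175−200 g, three per group) received one IA injection of 50 μL PBS holding 10 mg/mL suspension (sonicated, vortexed) into right knee. They were killed at 1, 7, 14 or 21 days, and tibial cartilage was collected. Cartilage was then challenged with 10 μg/mL APMA-activated human MMP-13 for 24 h at 37 °C in Tris pH 7.5. The reaction was stopped with 10 mM EDTA, and released C1,2C was measured by ELISA. Vehicle cartilage incubated with or without MMP-13 defined 100% and 0%.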

Stromelysin-1 = Stromelysin-1 (Homo sapiens, UniProt P08254); test: Inhibition of human recombinant MMP3 using MCAArg-Pro-Lys-Pro-Val-Glu-Nva-Trp-Arg-Lys(DNP)-NH2 as substrate preincubated for 10 mins measured by fluorescence analysis
Sequence of Stromelysin-1 (P08254 whole entry, the tested form may be a part): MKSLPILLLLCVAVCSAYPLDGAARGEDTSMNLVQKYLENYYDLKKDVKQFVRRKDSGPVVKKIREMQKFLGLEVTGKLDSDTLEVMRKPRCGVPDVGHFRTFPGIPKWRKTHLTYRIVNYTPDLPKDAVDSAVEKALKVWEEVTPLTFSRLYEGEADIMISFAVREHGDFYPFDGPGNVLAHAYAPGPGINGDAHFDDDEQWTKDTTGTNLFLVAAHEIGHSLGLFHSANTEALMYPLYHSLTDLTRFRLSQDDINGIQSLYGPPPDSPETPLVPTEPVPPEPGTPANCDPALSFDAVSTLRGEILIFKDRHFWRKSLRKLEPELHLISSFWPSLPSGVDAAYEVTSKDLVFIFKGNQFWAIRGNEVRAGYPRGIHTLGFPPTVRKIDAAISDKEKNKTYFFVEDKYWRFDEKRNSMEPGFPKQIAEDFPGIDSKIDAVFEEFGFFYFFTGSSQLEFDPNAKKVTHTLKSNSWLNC
Outline: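 Catalytic domain of recombinant human MMP-3 was assayed with NFF-3 fluorogenic substrate in 50 mM MES pH 6.0, 10 mM CaCl₂, 0.05% Brij-35. Enzyme was 1–10 nM and substrate 4–10 μM. Enzyme was preincubated 10 min with varying inhibitor concentrations, and IC50 came from at least duplicate runs.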

Rattus norvegicus [7] = species: Rattus norvegicus; test: Chondroprotective activity in Sprague-Dawley rat cartilage assessed as inhibition of MMP13-mediated C1,C2 release at 0.5 mg/joint, ia measured on day 7 by ELISA; type: functional; outline: as §2
[8] = target: Macrophage metalloelastase (Homo sapiens, UniProt P39900); test: Inhibition of human recombinant MMP12 using MCA-Pro-Leu-Gly-Leu-Dpa-Ala-Arg-NH2.AcOH as substrate preincubated for 10 mins measured by fluorescence analysis; outline: as §1
Sequence of Macrophage metalloelastase (P39900 whole entry): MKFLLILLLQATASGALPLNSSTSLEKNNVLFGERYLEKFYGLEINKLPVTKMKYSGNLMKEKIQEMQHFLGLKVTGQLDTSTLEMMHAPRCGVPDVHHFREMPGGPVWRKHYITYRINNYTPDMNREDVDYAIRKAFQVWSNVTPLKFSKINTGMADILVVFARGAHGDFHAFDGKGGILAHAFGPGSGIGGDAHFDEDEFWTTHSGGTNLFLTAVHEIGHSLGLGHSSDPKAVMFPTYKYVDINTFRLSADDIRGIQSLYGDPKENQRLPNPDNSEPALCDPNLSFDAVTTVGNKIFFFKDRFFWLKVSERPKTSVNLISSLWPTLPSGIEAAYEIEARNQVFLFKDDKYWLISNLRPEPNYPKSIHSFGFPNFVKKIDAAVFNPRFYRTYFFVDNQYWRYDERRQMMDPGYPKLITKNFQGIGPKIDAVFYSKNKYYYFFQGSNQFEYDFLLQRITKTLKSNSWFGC

Rattus norvegicus [9] = species: Rattus norvegicus; test: Chondroprotective activity in Sprague-Dawley rat cartilage assessed as inhibition of MMP13-mediated C1,C2 release at 0.5 mg/joint, ia measured on day 14 by ELISA; type: functional; outline: as §2
Cartilage tissue = test: Inhibition of collagen degradation in bovine articular cartilage assessed as inhibition of interlukein-1alpha/oncostatin M-induced C1,C2 release measured after 11 days by ELISA; type: functional, tissue-based; settings: Bos taurus, 264 h
Outline: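 Freshly isolated bovine articular cartilage pieces (~3 mm²) were stimulated with 5 ng/mL IL-1α plus 50 ng/mL OSM, with or without compound, for 11 days. Medium was refreshed twice weekly. Collagen degradation products in the conditioned medium were quantified by C1,2C ELISA.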

Question: How did the IC50 (Matrilysin) turn out when `Cc1c(C(=O)O)ccc2c1CC[C@@H]2NC(=O)c1cc(C(=O)NCc2ccc(F)c(C(F)(F)F)c2)nc2c(F)cnn12` was run?
Answer: The IC50 was greater than 20 µM.

Question: And the IC50 (Interstitial collagenase)?
Answer: The IC50 was greater than 20 µM.

Question: And the IC50 [1]?
Answer: Its IC50 is greater than 20 µM.

Question: What about the IC50 [2] of the same molecule?
Answer: Its IC50 is 7 µM.

Question: What about the IC50 [3] of the same molecule?
Answer: The IC50 was greater than 20 µM.

Question: What about the IC50 [4] of the same molecule?
Answer: Its IC50 is greater than 20 µM.

Question: And the IC50 (Collagenase 3)?
Answer: The IC50 was 0.0013 µM.

Question: And the IC50 (Neutrophil collagenase)?
Answer: The IC50 was greater than 20 µM.

Question: And the IC50 [5]?
Answer: Its IC50 is greater than 20 µM.

Question: What about the “inhibition (INH)” value (Rattus norvegicus [6]) of the same molecule?
Answer: The value was 95%.

Question: What about the IC50 (Stromelysin-1) of the same molecule?
Answer: The IC50 was 15 µM.

Question: What about the “inhibition (INH)” value (Rattus norvegicus [7]) of the same molecule?
Answer: Its value is 60%.

Question: And the IC50 [8]?
Answer: The IC50 was greater than 20 µM.

Question: What about the “inhibition (INH)” value (Rattus norvegicus [9]) of the same molecule?
Answer: Its value is 0%.

Question: And the IC50 (Cartilage tissue)?
Answer: Its IC50 is 0.005 µM.
